≈ marks a conversion by molar mass, not a printed value. Calls of active or inactive are those of the source. The rule behind the calls is not given here.
How the values were obtained:
rhinovirus A15 = experiment: Minimum inhibitory concentration against human rhinovirus serotype 15; assay type: functional; conditions: Rhinovirus A
Method in brief: (§1)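 Plaque reduction assay in HeLa-Ohio cells. MIC is the concentration (μM) that cut plaque number by 50%.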

rhinovirus A21 = experiment: Minimum inhibitory concentration against human rhinovirus serotype 21; assay type: functional; conditions: Rhinovirus A; method in brief: as §1
rhinovirus B14 [1] = experiment: Minimum inhibitory concentration against human rhinovirus serotype 14; assay type: functional; conditions: Rhinovirus B; method in brief: as §1
rhinovirus B6 = experiment: Minimum inhibitory concentration against human rhinovirus serotype 6; assay type: functional; conditions: Rhinovirus B; method in brief: as §1
Human rhinovirus 1A = experiment: Minimum inhibitory concentration against human rhinovirus serotype 1A; assay type: functional; method in brief: as §1
rhinovirus A2 [2] = experiment: (§2) Minimum inhibitory concentration against human rhinovirus serotype 2; assay type: functional; conditions: Rhinovirus A; method in brief: as §1
rhinovirus A22 = experiment: Minimum inhibitory concentration against human rhinovirus serotype 22; assay type: functional; conditions: Rhinovirus A; method in brief: as §1
rhinovirus A2 [3] = experiment: as §2; assay type: functional; conditions: Rhinovirus A; method in brief: as §1; remark: listed apart in the source
rhinovirus A25 = experiment: Minimum inhibitory concentration against human rhinovirus serotype 25; assay type: functional; conditions: Rhinovirus A; method in brief: as §1
Human rhinovirus sp. [4] = experiment: (§3) In vitro inhibition of 80% of the serotypes; assay type: functional
Method in brief: (§4)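 Fifteen rhinovirus serotypes (HRV-14 plus 14 more) were each run in a plaque reduction assay in HeLa-Ohio cells. The MIC for each serotype was the μM concentration giving 50% plaque reduction. MIC80 is the concentration that inhibited 80% of the serotypes tested.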

rhinovirus A50 = experiment: Minimum inhibitory concentration against human rhinovirus serotype 50; assay type: functional; conditions: Rhinovirus A; method in brief: as §1
rhinovirus A89 = experiment: Minimum inhibitory concentration against human rhinovirus serotype 89; assay type: functional; conditions: Rhinovirus A; method in brief: as §1
rhinovirus A67 = experiment: Minimum inhibitory concentration against human rhinovirus serotype 67; assay type: functional; conditions: Rhinovirus A; method in brief: as §1
rhinovirus A1B = experiment: Minimum inhibitory concentration against human rhinovirus serotype 1B; assay type: functional; conditions: Rhinovirus A; method in brief: as §1
rhinovirus B14 [5] = experiment: Minimum inhibitory concentration in vitro against HRV-14 in a plaque reduction assay; assay type: functional, human rhinovirus type 14; conditions: Rhinovirus B; method in brief: as §1
rhinovirus A41 = experiment: Minimum inhibitory concentration against human rhinovirus serotype 41; assay type: functional; conditions: Rhinovirus A; method in brief: as §1
rhinovirus A30 = experiment: Minimum inhibitory concentration against human rhinovirus serotype 30; assay type: functional; conditions: Rhinovirus A; method in brief: as §1
rhinovirus B86 = experiment: Minimum inhibitory concentration against human rhinovirus serotype 86; assay type: functional; conditions: Rhinovirus B; method in brief: as §1
rhinovirus B14 [6] = experiment: Minimum inhibitory concentration in vitro against HRV-14 in a plaque reduction assay; NA=Not active; assay type: functional, organism-based; conditions: human rhinovirus type 14; method in brief: as §1
Human rhinovirus sp. [7] = experiment: as §3; assay type: functional; method in brief: as §4; remark: listed apart in the source

In the case of `Cc1cc(CCCCCOc2c(Cl)cc(-c3nnn(C)n3)cc2Cl)on1`, the MIC (rhinovirus A15) is reported as 0.25 µM (≈ 0.0991 µg/mL), the MIC (rhinovirus A21) is reported as 0.02 µM (≈ 0.00793 µg/mL) and the MIC (rhinovirus B14 [1]) is reported as 0.38 µM (≈ 0.151 µg/mL). For the same compound, the MIC (rhinovirus B6) was 0.23 µM (≈ 0.0911 µg/mL), the MIC (Human rhinovirus 1A) was 0.38 µM (≈ 0.151 µg/mL) and the MIC (rhinovirus A2 [2]) was 0.025 µM (≈ 0.00991 µg/mL). For the same compound, the MIC (rhinovirus A22) was 0.008 µM (≈ 0.00317 µg/mL), the MIC (rhinovirus A2 [3]) was 0.025 µM (≈ 0.00991 µg/mL) and the MIC (rhinovirus A25) was 0.08 µM (≈ 0.0317 µg/mL). The MIC80 (Human rhinovirus sp. [4]) was 0.25 µM (≈ 0.0991 µg/mL), the MIC (rhinovirus A50) was 0.06 µM (≈ 0.0238 µg/mL) and the MIC (rhinovirus A89) was 0.01 µM (≈ 0.00396 µg/mL). It also gave an MIC (rhinovirus A67) of 0.18 µM (≈ 0.0713 µg/mL), an MIC (rhinovirus A1B) of 0.05 µM (≈ 0.0198 µg/mL) and an MIC (rhinovirus B14 [5]) of 0.38 µM (≈ 0.151 µg/mL). The MIC (rhinovirus A41) was 0.63 µM (≈ 0.25 µg/mL), the MIC (rhinovirus A30) was 0.23 µM (≈ 0.0911 µg/mL) and the MIC (rhinovirus B86) was 0.24 µM (≈ 0.0951 µg/mL).
`Cc1cc(CCCCCOc2c(Cl)cc(-c3ccc(Cl)s3)cc2Cl)on1` was tested, and the MIC80 (Human rhinovirus sp. [4]) was 3.13 µM (≈ 1.35 µg/mL) and the MIC (rhinovirus B14 [5]) was 5.3 µM (≈ 2.28 µg/mL).
With `Cc1cc(CCCCCOc2c(Cl)cc(C3=NCCC3)cc2Cl)on1` the MIC (rhinovirus B14 [6]) was “inactive”.
Compound `Cc1cc(CCCCCOc2c(Cl)cc(-c3ccccn3)cc2Cl)on1` has an MIC80 (Human rhinovirus sp. [4]) of 1.38 µM (≈ 0.54 µg/mL) and an MIC (rhinovirus B14 [5]) of 6.64 µM (≈ 2.6 µg/mL).
With `Cc1cc(CCCCCOc2c(Cl)cc(-c3ccoc3)cc2Cl)on1` the MIC80 (Human rhinovirus sp. [4]) was 2.9 µM (≈ 1.1 µg/mL) and the MIC (rhinovirus B14 [6]) was “inactive”.
Compound `Cc1cc(CCCCCOc2c(Cl)cc(-c3ccco3)cc2Cl)on1` has an MIC80 (Human rhinovirus sp. [4]) of 1.05 µM (≈ 0.399 µg/mL) and an MIC (rhinovirus B14 [5]) of 0.71 µM (≈ 0.27 µg/mL).
With `Cc1cc(CCCCCOc2c(Cl)cc(-c3cccc(C)n3)cc2Cl)on1` the MIC80 (Human rhinovirus sp. [4]) was 1.93 µM (≈ 0.782 µg/mL) and the MIC (rhinovirus B14 [5]) was 5.88 µM (≈ 2.38 µg/mL).
With `Cc1cc(CCCCCOc2c(Cl)cc(-c3cccn3C)cc2Cl)on1` the MIC (rhinovirus B14 [6]) was “inactive”.
`Cc1cc(CCCCCOc2c(Cl)cc(-c3cnco3)cc2Cl)on1` showed an MIC80 (Human rhinovirus sp. [4]) of 2.24 µM (≈ 0.854 µg/mL) and an MIC (rhinovirus B14 [5]) of 12.8 µM (≈ 4.86 µg/mL).
With `Cc1cc(CCCCCOc2c(Cl)cc(-c3cccs3)cc2Cl)on1` the MIC80 (Human rhinovirus sp. [4]) was 1.11 µM (≈ 0.44 µg/mL) and the MIC (rhinovirus B14 [5]) was 7.32 µM (≈ 2.9 µg/mL).
In the case of `Cc1cc(CCCCCOc2c(Cl)cc(-c3cccnc3)cc2Cl)on1`, the MIC (rhinovirus B14 [5]) is reported as 6.6 µM (≈ 2.58 µg/mL).
`Cc1cc(CCCCCOc2c(Cl)cc(-c3nc(C)c(C)o3)cc2Cl)on1` gave an MIC80 (Human rhinovirus sp. [4]) of 1.3 µM (≈ 0.532 µg/mL) and an MIC (rhinovirus B14 [5]) of 2.79 µM (≈ 1.14 µg/mL).
For `Cc1cc(CCCCCOc2c(Cl)cc(-c3ccc(C)o3)cc2Cl)on1`, the MIC80 (Human rhinovirus sp. [4]) was 1.27 µM (≈ 0.501 µg/mL) and the MIC (rhinovirus B14 [5]) was 2.64 µM (≈ 1.04 µg/mL).
For `Cc1cc(CCCCCOc2c(Cl)cc(C3=NCCO3)cc2Cl)on1` [WIN-54954], the MIC (rhinovirus A15) was 0.41 µM (≈ 0.157 µg/mL), the MIC (rhinovirus A21) was 0.02 µM (≈ 0.00767 µg/mL) and the MIC (rhinovirus B14 [1]) was 1.2 µM (≈ 0.46 µg/mL). For the same compound, the MIC (rhinovirus B6) was 0.23 µM (≈ 0.0882 µg/mL), the MIC (Human rhinovirus 1A) was 2.51 µM (≈ 0.962 µg/mL) and the MIC (rhinovirus A22) was 0.02 µM (≈ 0.00767 µg/mL). The MIC (rhinovirus A2 [3]) was 0.023 µM (≈ 0.00882 µg/mL), the MIC (rhinovirus A25) was 0.29 µM (≈ 0.111 µg/mL) and the MIC80 (Human rhinovirus sp. [4]) was 0.33 µM (≈ 0.126 µg/mL). It also gave an MIC (rhinovirus A50) of 0.06 µM (≈ 0.023 µg/mL), an MIC (rhinovirus A89) of 0.02 µM (≈ 0.00767 µg/mL) and an MIC (rhinovirus A67) of 0.18 µM (≈ 0.069 µg/mL). It also gave an MIC (rhinovirus A1B) of 0.17 µM (≈ 0.0652 µg/mL), an MIC (rhinovirus B14 [5]) of 1.2 µM (≈ 0.46 µg/mL) and an MIC (rhinovirus A41) of 0.89 µM (≈ 0.341 µg/mL). It also gave an MIC (rhinovirus A30) of 0.09 µM (≈ 0.0345 µg/mL) and an MIC (rhinovirus B86) of 0.21 µM (≈ 0.0805 µg/mL).
With `Cc1cc(CCCCCOc2c(Cl)cc(-c3nc(C)c(C)s3)cc2Cl)on1` the MIC80 (Human rhinovirus sp. [4]) was 2.14 µM (≈ 0.91 µg/mL) and the MIC (rhinovirus B14 [5]) was 2.59 µM (≈ 1.1 µg/mL).
With `Cc1cc(CCCCCOc2c(Cl)cc(-c3ccsc3)cc2Cl)on1` the MIC80 (Human rhinovirus sp. [4]) was 2.88 µM (≈ 1.14 µg/mL) and the MIC (rhinovirus B14 [6]) was “inactive”.
`Cc1cc(CCCCCOc2c(Cl)cc(-c3ccncc3)cc2Cl)on1` was tested, and the MIC (rhinovirus B14 [5]) was 0.97 µM (≈ 0.38 µg/mL).
Compound `Cc1cc(CCCCCOc2c(Cl)cc(-c3ncco3)cc2Cl)on1` has an MIC80 (Human rhinovirus sp. [4]) of 1.71 µM (≈ 0.652 µg/mL) and an MIC (rhinovirus B14 [5]) of 1.83 µM (≈ 0.698 µg/mL).
Work on `Cc1cc(CCCCCOc2c(Cl)cc(-c3nnnn3C)cc2Cl)on1` yielded an MIC80 (Human rhinovirus sp. [4]) of 7.02 µM (≈ 2.78 µg/mL), an MIC80 (Human rhinovirus sp. [7]) of 7.02 µM (≈ 2.78 µg/mL) and an MIC (rhinovirus B14 [5]) of 2.04 µM (≈ 0.808 µg/mL).
For `Cc1cc(CCCCCOc2c(Cl)cc(-c3ccc(C)s3)cc2Cl)on1`, the MIC80 (Human rhinovirus sp. [4]) was 1.71 µM (≈ 0.702 µg/mL) and the MIC (rhinovirus B14 [5]) was 5.2 µM (≈ 2.13 µg/mL).
